Data reported in paper PMC9305466 (British Journal of Clinical Pharmacology, 2022).

Experiments:
[1] = tested on: subjects with rheumatoid arthritis (RA); test: Exposure-safety analysis; format: in vivo, human; conditions: up to week 52; for exposures (AUC0‐24) by presence or absence of the five most frequent TEAEs: nausea, nasopharyngitis, upper respiratory tract infection, headache, hypertension
Method in brief: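 Individual parent and metabolite exposures came from population PK models and were analysed separately for each analyte. Data were pooled from all five studies across all doses. Data collected after rerandomization and a switch of treatment group were excluded. Exposures were compared between subjects with and without each event (serious TEAEs, serious infections). Cmax was also evaluated.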

[2] = cited from earlier work; for effect of moderate hepatic impairment on exposure (AUC and C max): compared with matched healthy controls
JAK1 = conditions: GS‐829845 vs filgotinib; cited from earlier work
[3] = phase 1 studies; cited from earlier work
[4] = tested on: JAK1‐related interleukin‐6 (IL‐6)‐induced phosphorylated signal transducer and activator of transcription 1 (pSTAT1); conditions: cited from earlier work
[5] = tested on: subjects with moderately to severely active rheumatoid arthritis (RA); test: Exposure-efficacy analysis; format: in vivo, human; conditions: week 12; filgotinib 100 mg group
Method in brief: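 Individual exposures came from population PK models (nonlinear mixed-effects), built separately for parent and active metabolite. Parent and metabolite exposures were combined as AUCeff, weighted by relative JAK1 inhibition potency. Data were pooled from 3 phase 3 and 2 phase 2 studies: dosed subjects with ≥1 PopPK parameter, plus placebo at week 12. Binary response was fit by nonlinear logistic (Emax on logit) regression, with Clopper-Pearson binomial CIs.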

Row | Compound | exposures (AUC0‐24) by presence or absence of the five most frequent TEAEs [1] | serious TEAEs and serious infections against exposures [1] | exposure in elderly subjects (≥75 years) compared with younger subjects [2] [fold] | exposure in subjects with severe renal impairment (RI), fold higher [2] [fold] | effect of moderate hepatic impairment on exposure (AUC and C max) [2] | potency relative to the parent (JAK1 preferential inhibitor), fold less potent (JAK1) | half‐life [3] | maximum inhibition of pSTAT1 ([4]; plateaued at or above 200 mg total daily dose) | intermediate inhibition of pSTAT1 ([4]; total daily dose of 100 mg) | ACR20 response rate [5]
1 | Nc1nc2cccc(-c3ccc(CN4CCS(=O)(=O)CC4)cc3)n2n1 [GS‐829845] | similar | no exposure‐driven patterns were present | 1.33 | 2.74 | no clinically relevant effect | approximately 10 fold | approximately 19 hours | – | – | –
2 | O=C(Nc1nc2cccc(-c3ccc(CN4CCS(=O)(=O)CC4)cc3)n2n1)C1CC1 [filgotinib] | similar | no exposure‐driven patterns were present | 1.45 | 1.54 | no clinically relevant effect | – | ~7 h | ~ 78% | ~ 47% | approximately 70%
